Assay results: ChEMBL document CHEMBL3734757, “Discovery of novel quinoline-based mTOR inhibitors via introducing intra-molecular hydrogen bonding scaffold (iMHBS): The design, synthesis and biological evaluation” (Bioorg Med Chem, 2015)
Calls of active or inactive are those of the source. No cut-off for these calls is given here.

Key:
[1] = target: Serine/threonine-protein kinase mTOR (Homo sapiens, UniProt P42345); experiment: Inhibition of mTOR (unknown origin) using ULight-4E-BP1 peptide as substrate after 1 hr by lance ultra assay
[2] = target: T1, Phosphatidylinositol 4,5-bisphosphate 3-kinase catalytic subunit alpha isoform (Homo sapiens, UniProt P42336); experiment: Inhibition of PI3Kalpha (unknown origin) after 1 hr by Kinase-Glo Luminescent assay
T1 sequence (P42336 whole entry, canonical isoform): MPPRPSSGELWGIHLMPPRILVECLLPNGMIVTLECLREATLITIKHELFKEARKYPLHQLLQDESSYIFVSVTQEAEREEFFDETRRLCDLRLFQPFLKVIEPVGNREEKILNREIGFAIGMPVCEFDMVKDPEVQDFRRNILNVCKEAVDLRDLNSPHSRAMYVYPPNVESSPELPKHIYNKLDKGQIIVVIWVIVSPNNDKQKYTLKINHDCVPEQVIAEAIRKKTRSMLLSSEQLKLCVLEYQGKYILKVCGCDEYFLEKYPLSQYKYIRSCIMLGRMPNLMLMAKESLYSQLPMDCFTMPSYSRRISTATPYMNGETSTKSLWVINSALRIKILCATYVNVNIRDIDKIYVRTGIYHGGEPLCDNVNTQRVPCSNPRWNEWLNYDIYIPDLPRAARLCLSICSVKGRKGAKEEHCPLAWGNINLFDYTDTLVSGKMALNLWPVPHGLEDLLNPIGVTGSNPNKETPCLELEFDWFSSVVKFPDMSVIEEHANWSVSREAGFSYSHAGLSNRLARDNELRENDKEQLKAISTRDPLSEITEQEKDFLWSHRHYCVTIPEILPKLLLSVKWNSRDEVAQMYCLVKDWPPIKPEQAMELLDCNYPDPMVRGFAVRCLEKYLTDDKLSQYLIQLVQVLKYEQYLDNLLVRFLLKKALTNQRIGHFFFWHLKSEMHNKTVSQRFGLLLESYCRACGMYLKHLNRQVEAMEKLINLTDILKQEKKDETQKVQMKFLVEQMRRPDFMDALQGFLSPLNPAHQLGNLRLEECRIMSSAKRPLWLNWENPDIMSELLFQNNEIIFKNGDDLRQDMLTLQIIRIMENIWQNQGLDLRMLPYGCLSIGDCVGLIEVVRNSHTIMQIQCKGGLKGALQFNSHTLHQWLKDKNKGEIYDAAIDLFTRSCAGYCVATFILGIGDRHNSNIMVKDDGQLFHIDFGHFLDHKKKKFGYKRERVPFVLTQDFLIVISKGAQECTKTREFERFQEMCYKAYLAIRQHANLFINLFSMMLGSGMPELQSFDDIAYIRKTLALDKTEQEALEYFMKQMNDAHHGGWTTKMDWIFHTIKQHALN

[3] = target: T2, Phosphatidylinositol 4,5-bisphosphate 3-kinase catalytic subunit beta isoform (Homo sapiens, UniProt P42338); experiment: Inhibition of PI3Kbeta (unknown origin) after 1 hr by ADP-Glo Luminescent assay
Summary of the method: (§1)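 Purchased PI3Kβ reaction run 1 h at room temperature. An aliquot was moved to a new plate and stopped with an equal volume of ADP-Glo reagent, equilibrated 40 min. Kinase detection reagent added, shaken 1 min, equilibrated 60 min, then luminescence read. Inhibition relative to DMSO (max) and no-enzyme (min) controls; IC50 from four-parameter Hill fit.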
Target sequence in this assay (P42338 whole entry, canonical isoform): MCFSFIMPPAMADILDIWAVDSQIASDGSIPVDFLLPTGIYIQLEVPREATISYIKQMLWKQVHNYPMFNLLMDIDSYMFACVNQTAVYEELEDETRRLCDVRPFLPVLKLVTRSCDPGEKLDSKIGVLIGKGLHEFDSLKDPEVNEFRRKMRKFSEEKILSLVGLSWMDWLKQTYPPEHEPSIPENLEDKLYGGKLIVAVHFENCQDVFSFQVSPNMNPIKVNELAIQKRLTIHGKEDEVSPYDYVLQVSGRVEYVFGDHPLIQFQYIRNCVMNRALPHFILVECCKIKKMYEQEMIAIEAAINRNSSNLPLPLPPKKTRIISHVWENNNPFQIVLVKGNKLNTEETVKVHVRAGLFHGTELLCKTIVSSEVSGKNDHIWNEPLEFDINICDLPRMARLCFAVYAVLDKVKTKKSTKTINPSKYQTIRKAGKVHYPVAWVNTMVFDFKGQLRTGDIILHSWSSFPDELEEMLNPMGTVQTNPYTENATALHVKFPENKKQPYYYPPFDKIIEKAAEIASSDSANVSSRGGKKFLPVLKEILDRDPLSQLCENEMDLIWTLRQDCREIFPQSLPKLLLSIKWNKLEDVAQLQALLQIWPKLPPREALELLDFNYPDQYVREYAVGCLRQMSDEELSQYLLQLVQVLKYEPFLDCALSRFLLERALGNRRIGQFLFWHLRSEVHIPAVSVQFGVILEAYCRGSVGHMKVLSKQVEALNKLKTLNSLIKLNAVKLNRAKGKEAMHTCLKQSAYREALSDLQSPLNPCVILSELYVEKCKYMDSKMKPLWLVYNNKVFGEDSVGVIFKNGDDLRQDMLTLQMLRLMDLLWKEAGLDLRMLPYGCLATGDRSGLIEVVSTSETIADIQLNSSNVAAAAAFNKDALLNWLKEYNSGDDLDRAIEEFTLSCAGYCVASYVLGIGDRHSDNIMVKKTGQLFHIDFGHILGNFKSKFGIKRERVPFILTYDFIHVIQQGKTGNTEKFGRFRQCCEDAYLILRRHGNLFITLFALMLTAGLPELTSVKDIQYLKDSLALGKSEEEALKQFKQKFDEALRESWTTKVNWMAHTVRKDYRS

[4] = target: T3, Phosphatidylinositol 4,5-bisphosphate 3-kinase catalytic subunit gamma isoform (Homo sapiens, UniProt P48736); experiment: Inhibition of PI3Kgamma (unknown origin) after 1 hr by ADP-Glo Luminescent assay
Target sequence in this assay (P48736 whole entry, canonical isoform): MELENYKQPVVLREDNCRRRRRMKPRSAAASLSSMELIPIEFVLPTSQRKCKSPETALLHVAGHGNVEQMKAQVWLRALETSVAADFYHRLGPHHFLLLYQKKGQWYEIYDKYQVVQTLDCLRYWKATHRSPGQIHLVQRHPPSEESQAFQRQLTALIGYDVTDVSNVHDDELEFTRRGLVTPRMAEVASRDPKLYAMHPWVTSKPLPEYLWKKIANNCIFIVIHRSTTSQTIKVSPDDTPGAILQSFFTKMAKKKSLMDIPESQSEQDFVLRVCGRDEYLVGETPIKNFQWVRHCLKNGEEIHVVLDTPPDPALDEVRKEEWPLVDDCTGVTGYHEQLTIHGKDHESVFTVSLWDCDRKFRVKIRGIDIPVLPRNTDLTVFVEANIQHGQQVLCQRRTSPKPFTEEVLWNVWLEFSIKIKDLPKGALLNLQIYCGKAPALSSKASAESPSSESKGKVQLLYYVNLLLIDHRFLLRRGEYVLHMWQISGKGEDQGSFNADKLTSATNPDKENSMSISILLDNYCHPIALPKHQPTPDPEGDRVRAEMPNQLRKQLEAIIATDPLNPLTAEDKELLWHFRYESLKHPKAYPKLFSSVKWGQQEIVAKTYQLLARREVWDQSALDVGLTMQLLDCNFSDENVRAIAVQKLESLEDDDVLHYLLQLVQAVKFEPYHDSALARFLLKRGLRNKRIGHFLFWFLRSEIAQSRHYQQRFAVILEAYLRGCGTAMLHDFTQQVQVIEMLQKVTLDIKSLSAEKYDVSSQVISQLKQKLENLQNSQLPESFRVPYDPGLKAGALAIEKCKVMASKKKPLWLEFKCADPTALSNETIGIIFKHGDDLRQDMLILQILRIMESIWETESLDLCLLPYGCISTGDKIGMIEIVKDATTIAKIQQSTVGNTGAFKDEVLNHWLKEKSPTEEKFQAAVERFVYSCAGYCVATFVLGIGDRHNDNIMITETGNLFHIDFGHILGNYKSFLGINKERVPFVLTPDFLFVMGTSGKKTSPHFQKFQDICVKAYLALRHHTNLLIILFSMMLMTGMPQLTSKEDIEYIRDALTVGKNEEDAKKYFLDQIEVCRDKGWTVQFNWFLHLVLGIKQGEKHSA

[5] = target: T4, Phosphatidylinositol 4,5-bisphosphate 3-kinase catalytic subunit delta isoform (Homo sapiens, UniProt O00329); experiment: Inhibition of PI3Kdelta (unknown origin) after 1 hr by ADP-Glo Luminescent assay
T4 sequence (O00329 whole entry): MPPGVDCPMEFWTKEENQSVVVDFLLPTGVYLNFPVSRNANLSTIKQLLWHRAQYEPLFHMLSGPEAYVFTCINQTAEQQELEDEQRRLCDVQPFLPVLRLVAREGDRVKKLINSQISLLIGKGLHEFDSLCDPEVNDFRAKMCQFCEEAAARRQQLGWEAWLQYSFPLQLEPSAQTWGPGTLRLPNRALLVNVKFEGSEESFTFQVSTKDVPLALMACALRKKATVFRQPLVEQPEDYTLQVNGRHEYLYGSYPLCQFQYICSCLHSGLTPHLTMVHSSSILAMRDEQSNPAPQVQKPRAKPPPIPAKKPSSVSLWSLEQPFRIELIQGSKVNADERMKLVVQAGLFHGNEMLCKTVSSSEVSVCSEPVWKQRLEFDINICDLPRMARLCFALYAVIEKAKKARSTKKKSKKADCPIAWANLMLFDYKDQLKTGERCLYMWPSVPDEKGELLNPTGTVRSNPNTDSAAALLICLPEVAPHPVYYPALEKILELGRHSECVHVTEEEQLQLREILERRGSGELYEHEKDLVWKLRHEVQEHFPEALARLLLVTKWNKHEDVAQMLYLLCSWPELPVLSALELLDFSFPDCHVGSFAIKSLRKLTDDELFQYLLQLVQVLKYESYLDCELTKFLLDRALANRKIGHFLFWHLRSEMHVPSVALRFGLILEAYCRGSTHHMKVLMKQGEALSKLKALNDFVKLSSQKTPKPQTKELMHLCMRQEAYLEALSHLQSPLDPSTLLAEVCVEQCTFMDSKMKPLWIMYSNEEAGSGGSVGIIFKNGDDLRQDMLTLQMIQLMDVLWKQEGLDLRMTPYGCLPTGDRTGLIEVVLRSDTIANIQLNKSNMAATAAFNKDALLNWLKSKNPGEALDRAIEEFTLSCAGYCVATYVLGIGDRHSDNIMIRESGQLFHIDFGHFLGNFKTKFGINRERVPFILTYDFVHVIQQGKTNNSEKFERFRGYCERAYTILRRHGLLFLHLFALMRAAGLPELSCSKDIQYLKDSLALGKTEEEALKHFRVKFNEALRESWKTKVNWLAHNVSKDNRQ

[6] = tested on: MCF7; experiment: Inhibition of mTORC1/2 in human MCF7 cells assessed as downregulation of pAKT(Ser473) and pS6(Ser235) at 0.5 uM after 2 hrs by Western blot analysis; format: cell-based
[7] = cells; details: Homo sapiens, HCT-116, 72 h
[8] = cells; details: Homo sapiens, PC-3, 72 h
[9] = tested on: MCF7; experiment: cells; details: Homo sapiens, MCF7, 72 h
[10] = tested on: MCF7; experiment: Inhibition of mTORC2 in human MCF7 cells assessed as downregulation of pAKT(Ser473) at 0.1 uM after 2 hrs by Western blot analysis
[11] = target: T1, Phosphatidylinositol 4,5-bisphosphate 3-kinase catalytic subunit alpha isoform; experiment: Inhibition of PI3Kalpha (unknown origin) at 1 uM after 1 hr by Kinase-Glo Luminescent assay
Summary of the method: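 Purchased PI3Kα in buffer of 50 mM HEPES pH 7.5, 3 mM MgCl2, 1 mM EDTA, 100 mM NaCl, 0.03% CHAPS, 2 mM DTT; substrate PIP2 plus ATP. Reaction 1 h at room temperature, stopped with Kinase-Glo reagent, 15 min equilibration, luminescence read. Percent inhibition from no-enzyme and DMSO controls; IC50 from four-parameter Hill fit.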

[12] = target: T2, Phosphatidylinositol 4,5-bisphosphate 3-kinase catalytic subunit beta isoform; experiment: Inhibition of PI3Kbeta (unknown origin) at 1 uM after 1 hr by ADP-Glo Luminescent assay; summary of the method: as §1
Target sequence in this assay (P42338 whole entry, looked up, canonical isoform): as the sequence (P42338 whole entry, canonical isoform) above

[13] = target: T3, Phosphatidylinositol 4,5-bisphosphate 3-kinase catalytic subunit gamma isoform; experiment: Inhibition of PI3Kgamma (unknown origin) at 1 uM after 1 hr by ADP-Glo Luminescent assay
Target sequence in this assay (P48736 whole entry, looked up, canonical isoform): as the sequence (P48736 whole entry, canonical isoform) above

[14] = target: T5, Phosphatidylinositol 4,5-bisphosphate 3-kinase catalytic subunit delta isoform (Homo sapiens) (UniProt O00329); experiment: Inhibition of PI3Kdelta (unknown origin) at 1 uM after 1 hr by ADP-Glo Luminescent assay
T5 sequence (whole entry): T4 sequence (O00329 whole entry)

[15] = Metabolic stability in simulated gastric fluid after 45 mins; format: ADME; details: simulated gi fluid, 0.75 h
[16] = Metabolic stability in simulated intestinal fluid after 45 mins; format: ADME; details: simulated gi fluid, 0.75 h
[17] = Metabolic stability in rat liver microsomes after 30 mins; format: ADME; details: read-out: Stability
[18] = Metabolic stability in human liver microsomes after 30 mins; format: ADME; details: read-out: Stability
[19] = Metabolic stability in human liver microsomes after 60 mins; format: ADME; details: read-out: Stability
[20] = tested on: MCF7; experiment: Inhibition of mTORC2 in human MCF7 cells assessed as downregulation of pAKT(Ser473) at 0.5 uM after 2 hrs by Western blot analysis; format: cell-based
[21] = target: mTORC1 (Homo sapiens) (UniProt P42345+Q8N122+Q9BVC4); details: MCF7, 0.5 uM
Sequence of mTORC1 (Homo sapiens) (Q8N122 whole entry, looked up, other chains not shown): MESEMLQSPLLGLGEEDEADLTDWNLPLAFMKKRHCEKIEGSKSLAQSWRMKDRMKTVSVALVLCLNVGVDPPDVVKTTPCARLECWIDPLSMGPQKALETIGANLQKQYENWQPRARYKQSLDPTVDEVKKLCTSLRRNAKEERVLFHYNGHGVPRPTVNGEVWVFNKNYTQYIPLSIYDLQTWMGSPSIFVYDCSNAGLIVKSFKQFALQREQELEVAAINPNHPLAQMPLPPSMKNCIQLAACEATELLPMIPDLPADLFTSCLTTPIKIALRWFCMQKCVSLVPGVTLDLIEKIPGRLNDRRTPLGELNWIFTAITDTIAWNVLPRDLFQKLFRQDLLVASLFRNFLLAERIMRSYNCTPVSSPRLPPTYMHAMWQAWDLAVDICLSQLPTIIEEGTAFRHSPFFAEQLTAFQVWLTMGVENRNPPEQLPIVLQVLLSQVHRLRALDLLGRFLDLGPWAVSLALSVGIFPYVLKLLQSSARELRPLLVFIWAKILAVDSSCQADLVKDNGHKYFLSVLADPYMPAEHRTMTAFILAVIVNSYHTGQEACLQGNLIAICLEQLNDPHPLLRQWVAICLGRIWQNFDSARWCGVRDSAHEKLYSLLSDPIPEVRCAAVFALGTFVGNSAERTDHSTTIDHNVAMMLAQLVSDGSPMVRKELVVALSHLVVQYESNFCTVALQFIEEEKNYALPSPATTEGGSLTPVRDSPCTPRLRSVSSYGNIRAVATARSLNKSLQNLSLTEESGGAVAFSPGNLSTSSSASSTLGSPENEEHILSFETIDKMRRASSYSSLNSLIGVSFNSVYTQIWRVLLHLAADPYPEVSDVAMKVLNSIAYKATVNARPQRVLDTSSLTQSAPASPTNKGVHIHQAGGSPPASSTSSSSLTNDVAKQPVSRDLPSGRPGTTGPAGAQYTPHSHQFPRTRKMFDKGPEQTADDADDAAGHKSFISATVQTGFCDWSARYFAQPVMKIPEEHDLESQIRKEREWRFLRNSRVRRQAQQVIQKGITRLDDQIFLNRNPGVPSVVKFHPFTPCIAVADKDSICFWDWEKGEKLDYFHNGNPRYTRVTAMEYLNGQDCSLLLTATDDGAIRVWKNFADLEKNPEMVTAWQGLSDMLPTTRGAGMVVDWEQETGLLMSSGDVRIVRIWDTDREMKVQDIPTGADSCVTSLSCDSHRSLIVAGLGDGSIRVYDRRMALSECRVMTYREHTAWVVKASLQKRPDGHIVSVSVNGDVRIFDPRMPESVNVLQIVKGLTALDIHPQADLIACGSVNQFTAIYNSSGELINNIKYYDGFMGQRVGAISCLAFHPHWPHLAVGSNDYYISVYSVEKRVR
Sequence of mTORC1 (Homo sapiens) (Q9BVC4 whole entry, looked up, other chains not shown): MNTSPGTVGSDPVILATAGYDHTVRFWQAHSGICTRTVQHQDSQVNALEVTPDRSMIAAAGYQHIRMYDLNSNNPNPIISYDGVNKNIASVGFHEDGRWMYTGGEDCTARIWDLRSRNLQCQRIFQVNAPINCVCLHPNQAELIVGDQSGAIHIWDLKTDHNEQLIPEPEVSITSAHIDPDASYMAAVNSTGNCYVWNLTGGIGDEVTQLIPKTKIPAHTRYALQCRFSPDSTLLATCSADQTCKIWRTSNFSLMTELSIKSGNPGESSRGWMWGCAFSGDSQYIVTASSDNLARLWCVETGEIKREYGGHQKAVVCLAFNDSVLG

Structure (SMILES): CC(=O)N1CCN(c2ccc(Nc3c(C(N)=O)cnc4ccc(-c5cnc6ccccc6c5)cc34)cc2C(F)(F)F)CC1
- IC50 [1]: 0.031 µM
- IC50 [2]: 2.43 µM
- IC50 [3]: > 5 µM
- IC50 [4]: 0.939 µM
- IC50 [5]: > 5 µM
- inhibition [6]: Active
- IC50 [7]: 1.29 µM
- IC50 [8]: 3.9 µM
- IC50 [9]: 0.44 µM
- inhibition [10]: Active

Structure (SMILES): Cl.NC(=O)c1cnc2ccc(-c3cnc4ccccc4c3)cc2c1Nc1ccc(N2CCNCC2)c(C(F)(F)F)c1
- inhibition [11]: 32.3%
- inhibition [12]: 1%
- inhibition [13]: 6.7%
- inhibition [14]: 16.7%
- Stability [15]: Stable
- Stability [16]: Stable
- remaining at 0.5 h [17]: 50%
- remaining at 0.5 h [18]: 80%
- remaining at 1 h [19]: 73%
- IC50 [7]: 0.46 µM
- IC50 [8]: 0.61 µM
- IC50 [9]: 0.24 µM

Structure (SMILES): CCC(=O)N1CCN(c2ccc(Nc3c(C(N)=O)cnc4ccc(-c5ccc(N)nc5)cc34)cc2C(F)(F)F)CC1
- IC50 [7]: 2.4 µM
- IC50 [8]: 1.46 µM
- IC50 [9]: 0.57 µM

Structure (SMILES): CN1CCN(CC(=O)N2CCN(c3ccc(Nc4c(C(N)=O)cnc5ccc(-c6cnc7ccccc7c6)cc45)cc3C(F)(F)F)CC2)CC1
- IC50 [7]: 0.97 µM
- IC50 [8]: 0.99 µM
- IC50 [9]: 0.44 µM

Structure (SMILES): Cn1nccc1-c1ccc2ncc(C(N)=O)c(Nc3ccc(N4CCN(S(C)(=O)=O)CC4)c(C(F)(F)F)c3)c2c1
- IC50 [7]: 14.7 µM
- IC50 [8]: 7.08 µM
- IC50 [9]: 2.69 µM

Structure (SMILES): Cn1nccc1-c1ccc2ncc(C(N)=O)c(Nc3ccc(C(C)(C)C#N)cc3)c2c1
- IC50 [7]: 17.3 µM
- IC50 [8]: > 50 µM
- IC50 [9]: 1.25 µM

Structure (SMILES): NC(=O)c1cnc2ccc(-c3ccc(N)nc3)cc2c1Nc1cccc(C(F)(F)F)c1
- IC50 [7]: 1.83 µM
- IC50 [8]: 1.08 µM
- IC50 [9]: 0.41 µM

Structure (SMILES): CNC(=O)c1cnc2ccc(-c3ccc(N)nc3)cc2c1Nc1ccc(C(C)(C)C#N)cc1
- IC50 [7]: 4.66 µM
- IC50 [8]: 1.74 µM
- IC50 [9]: 0.49 µM

Structure (SMILES): COc1ccc(-c2ccc3ncc(C(N)=O)c(Nc4ccc(N5CCNCC5)c(C(F)(F)F)c4)c3c2)cn1
- IC50 [7]: 2.05 µM
- IC50 [8]: 0.99 µM
- IC50 [9]: 0.78 µM

Structure (SMILES): NC(=O)c1cnc2ccc(-c3cnc4ccccc4c3)cc2c1Nc1cccc(C(F)(F)F)c1
- IC50 [7]: 3.17 µM
- IC50 [8]: 6.39 µM
- IC50 [9]: 0.6 µM

Structure (SMILES): O=C(NC1CC1)c1cnc2ccc(-c3cnc4ccccc4c3)cc2c1Nc1ccc(N2CCNCC2)c(C(F)(F)F)c1
- IC50 [1]: > 3 µM

Structure (SMILES): CC(C)(C#N)c1ccc(Nc2c(C(N)=O)cnc3ccc(-c4cnc5ccccc5c4)cc23)cc1
- IC50 [1]: 0.033 µM
- inhibition [11]: 26.9%
- inhibition [12]: 10.3%
- inhibition [13]: -2.4%
- IC50 [7]: 4.56 µM
- IC50 [8]: 2.82 µM
- IC50 [9]: 0.95 µM

Structure (SMILES): CS(=O)(=O)N1CCN(c2ccc(Nc3c(C(N)=O)cnc4ccc(-c5cnc6ccccc6c5)cc34)cc2C(F)(F)F)CC1
- IC50 [7]: 1 µM
- IC50 [8]: 3.73 µM
- IC50 [9]: 0.36 µM

Structure (SMILES): COc1ccc(-c2ccc3ncc(C(N)=O)c(Nc4ccc(C(C)(C)C#N)cc4)c3c2)cn1
- IC50 [7]: 2.57 µM
- IC50 [8]: 1.66 µM
- IC50 [9]: 1.58 µM

Structure (SMILES): CO[C@H]1C[C@@H]2CC[C@@H](C)[C@@](O)(O2)C(=O)C(=O)N2CCCC[C@H]2C(=O)O[C@H]([C@H](C)C[C@@H]2CC[C@@H](O)[C@H](OC)C2)CC(=O)[C@H](C)/C=C(\C)[C@@H](O)[C@@H](OC)C(=O)[C@H](C)C[C@H](C)/C=C/C=C/C=C/1C
- inhibition [20]: inactive
- inhibition [21]: Active

Structure (SMILES): CNC(=O)c1cnc2ccc(-c3cnc4ccccc4c3)cc2c1Nc1ccc(C(C)(C)C#N)cc1
- IC50 [7]: 8.73 µM
- IC50 [8]: 7.12 µM
- IC50 [9]: 1.3 µM

Structure (SMILES): CC(C)(C#N)c1ccc(Nc2c(C(N)=O)cnc3ccc(-c4ccc(N)nc4)cc23)cc1
- IC50 [7]: 0.67 µM
- IC50 [8]: 0.83 µM
- IC50 [9]: 0.52 µM

Structure (SMILES): Cn1c(=O)n(-c2ccc(C(C)(C)C#N)cc2)c2c3cc(-c4cnc5ccccc5c4)ccc3ncc21 [DACTOLISIB]
- IC50 [7]: 0.2 µM
- IC50 [8]: 0.21 µM
- IC50 [9]: 0.05 µM
